# According to PMC9934649 (bioRxiv, 2023):
# “Also recorded” adds a separate entry of the source.
# Columns and labels:
# WT human CDKL5 = target: T1, WT human CDKL5 (Homo sapiens, UniProt O76039); experiment: CDKL5 in vitro kinase assay; format: biochemical; conditions: 10 or 100 nM compound, 50 µM ATP, vs untreated WT CDKL5
# T1 sequence (O76039 1-960): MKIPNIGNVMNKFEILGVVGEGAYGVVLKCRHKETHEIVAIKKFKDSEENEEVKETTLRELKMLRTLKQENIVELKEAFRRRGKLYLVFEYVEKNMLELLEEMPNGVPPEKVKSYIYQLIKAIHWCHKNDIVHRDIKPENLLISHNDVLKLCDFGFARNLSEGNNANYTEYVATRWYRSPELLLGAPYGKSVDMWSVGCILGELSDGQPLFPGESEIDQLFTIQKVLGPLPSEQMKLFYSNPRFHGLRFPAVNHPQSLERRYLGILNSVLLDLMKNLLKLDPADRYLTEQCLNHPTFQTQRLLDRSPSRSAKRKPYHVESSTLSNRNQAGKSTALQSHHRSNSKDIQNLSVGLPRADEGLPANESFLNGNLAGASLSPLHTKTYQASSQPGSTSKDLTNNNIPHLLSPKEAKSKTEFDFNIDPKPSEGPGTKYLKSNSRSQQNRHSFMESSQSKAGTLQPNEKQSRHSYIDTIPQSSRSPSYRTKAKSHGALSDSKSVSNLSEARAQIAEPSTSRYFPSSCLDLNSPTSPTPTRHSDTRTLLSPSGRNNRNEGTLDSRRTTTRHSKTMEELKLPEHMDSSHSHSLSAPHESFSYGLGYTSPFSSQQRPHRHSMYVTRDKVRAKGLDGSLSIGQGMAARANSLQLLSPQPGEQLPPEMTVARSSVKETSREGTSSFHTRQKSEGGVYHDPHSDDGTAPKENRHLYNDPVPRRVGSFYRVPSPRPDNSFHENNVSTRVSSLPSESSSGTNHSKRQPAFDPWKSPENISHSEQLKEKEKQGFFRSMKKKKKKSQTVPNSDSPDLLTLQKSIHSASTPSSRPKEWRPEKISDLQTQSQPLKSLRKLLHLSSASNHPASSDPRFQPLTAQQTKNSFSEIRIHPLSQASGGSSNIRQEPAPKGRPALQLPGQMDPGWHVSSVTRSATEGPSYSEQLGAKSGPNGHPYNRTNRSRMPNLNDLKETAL
# Method in brief: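 FLAG-tagged WT human CDKL5, with a K42R kinase-dead control, was made by HeLa-lysate in vitro translation and purified on cobalt spin columns. Enzyme plus myelin basic protein substrate was incubated in kinase buffer with or without 50 µM ATP at 30 °C for 30 min, with test compound at 10 or 100 nM or DMSO. Read by ADP-Glo. Triplicate; one-way ANOVA with Dunnett's test.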
# human motor neurons = experiment: Neuroprotection assay, ER stress induced by cyclopiazonic acid; format: cell-based; conditions: for Motor neuron survival in response to ER stress: cyclopiazonic acid, 72 hours, 0.16–10 µM; for Motor neuron survival at low concentrations compared with AT-7519: low concentrations (<200 nM)
# Method in brief: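 Motor neurons came from NCRM-1 iPSCs carrying a VAChT:TdTomato reporter, differentiated as embryoid bodies for 16 days. They were plated at 2000 cells/well on laminin/poly-ornithine in neurobasal medium with anti-mitotics, B-27, N-2 and GDNF, BDNF, IGF-1 and CNTF. After 48 h, cells were co-treated with cyclopiazonic acid and test compound (4-fold dilutions, 0.16–10 µM, triplicate wells) for 72 h. Calcein AM live cells were counted as % of DMSO-treated survivors.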
# CDKL5 [1] = target: T2, CDKL5 (Homo sapiens, UniProt O76039); experiment: CDKL5 NanoBRET in-cell target engagement assay; format: cell-based
# T2 sequence (O76039 1-960): T1 sequence (O76039 1-960)
# GSK3β = GSK3β (Homo sapiens, UniProt P49841); experiment: GSK3β NanoBRET assay; format: cell-based; conditions: GSK3β NanoBRET IC50, tracer K8
# GSK3β, sequence (P49841 whole entry): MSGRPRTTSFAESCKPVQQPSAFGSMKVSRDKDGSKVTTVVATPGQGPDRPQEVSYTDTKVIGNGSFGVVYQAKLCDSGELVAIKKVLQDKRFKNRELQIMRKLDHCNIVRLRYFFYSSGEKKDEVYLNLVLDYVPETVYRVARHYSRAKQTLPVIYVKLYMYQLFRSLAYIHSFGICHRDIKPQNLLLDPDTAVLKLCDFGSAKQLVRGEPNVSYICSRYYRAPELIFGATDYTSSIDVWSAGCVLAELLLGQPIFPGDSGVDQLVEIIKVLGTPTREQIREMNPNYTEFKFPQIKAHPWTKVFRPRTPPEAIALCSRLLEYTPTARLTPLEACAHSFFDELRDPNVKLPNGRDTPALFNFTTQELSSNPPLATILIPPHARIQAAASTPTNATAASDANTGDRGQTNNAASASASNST
# CDKL5 [2] = target: T2, CDKL5; experiment: CDKL5 split luciferase assay; format: binding; conditions: compound 2 vs compound 4
# Method in brief: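 Luminescence-based competition binding assay: test compound displaces an active-site-dependent probe from CDKL5. Run as 12-point dose–response in duplicate to give IC50 values.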
# GSK3α = GSK3α (Homo sapiens, UniProt P49840); experiment: GSK3α NanoBRET assay; format: cell-based; conditions: GSK3α NanoBRET IC50, tracer K8
# GSK3α, sequence (P49840 whole entry): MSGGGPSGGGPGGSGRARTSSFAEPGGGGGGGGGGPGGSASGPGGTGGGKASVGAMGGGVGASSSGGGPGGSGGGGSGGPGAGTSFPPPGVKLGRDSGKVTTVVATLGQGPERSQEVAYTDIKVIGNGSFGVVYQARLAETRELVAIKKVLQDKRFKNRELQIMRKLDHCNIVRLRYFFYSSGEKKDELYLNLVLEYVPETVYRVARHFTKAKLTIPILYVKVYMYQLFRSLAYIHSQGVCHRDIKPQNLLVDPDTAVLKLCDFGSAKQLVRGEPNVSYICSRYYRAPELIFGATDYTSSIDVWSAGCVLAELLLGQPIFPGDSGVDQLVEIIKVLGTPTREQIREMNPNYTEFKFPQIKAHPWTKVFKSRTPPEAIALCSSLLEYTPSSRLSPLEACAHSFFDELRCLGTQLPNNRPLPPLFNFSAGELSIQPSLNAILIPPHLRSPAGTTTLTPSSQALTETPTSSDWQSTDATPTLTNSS
# [3] = test system: S33/37/T41 β-Catenin phosphorylation; format: cell-based; conditions: rat primary cortical neurons, 1 hour, dose-response
# Method in brief: (§1)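 Cortical neurons were taken from E18.5 Long Evans rat embryos (trypsin 0.25%, 15 min, 37 °C) and plated at 300,000/well on poly-D-lysine/laminin. At DIV11–14, cells were given 5 nM–5 µM test compound or DMSO for 1 h at 37 °C. Lysates were immunoblotted with ECL detection. pEB2 S222 was normalised to total EB2, pβ-catenin to total β-catenin, and CDKL5 to tubulin.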
# CDKL5 expression = experiment: Western blot of CDKL5 expression in rat primary cortical neurons; format: cell-based; conditions: 1 hour treatment
# Method in brief: as §1
# CDKL5 kinase domain = target: T3, CDKL5 kinase domain (Homo sapiens, UniProt O76039, T169D/Y171E); experiment: Thermal shift assay; format: binding; conditions: all concentrations evaluated (12.5, 25, or 50 µM)
# T3 sequence (O76039 1-303 T169D/Y171E): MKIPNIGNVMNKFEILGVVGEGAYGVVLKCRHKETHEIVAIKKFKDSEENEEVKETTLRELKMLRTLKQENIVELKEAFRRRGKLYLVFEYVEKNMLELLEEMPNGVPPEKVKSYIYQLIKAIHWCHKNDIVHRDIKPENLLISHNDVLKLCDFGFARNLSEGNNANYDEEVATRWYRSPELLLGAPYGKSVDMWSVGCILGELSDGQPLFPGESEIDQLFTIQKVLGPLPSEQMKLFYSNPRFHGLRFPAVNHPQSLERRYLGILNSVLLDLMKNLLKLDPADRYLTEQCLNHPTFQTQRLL
# Method in brief: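 The CDKL5 kinase domain (construct boundaries of 4BGQ) was used at 4 µM in 10 mM HEPES-NaOH pH 7.4, 500 mM NaCl with 5× SYPRO Orange. It was incubated with test compound at 12.5, 25 or 50 µM. Fluorescence was recorded on a real-time PCR instrument to derive melting-temperature shifts.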
# S222 EB2 phosphorylation = experiment: Western blot of S222 EB2 phosphorylation in rat primary cortical neurons; format: cell-based; conditions: 1 hour, 5 nM, 50 nM, 500 nM or 5 µM
# Method in brief: as §1
# DYRK1B = DYRK1B (Homo sapiens, UniProt Q9Y463); experiment: Radiometric HotSpot kinase assay; format: biochemical; conditions: enzymatic IC50 values
# DYRK1B, sequence (Q9Y463 whole entry): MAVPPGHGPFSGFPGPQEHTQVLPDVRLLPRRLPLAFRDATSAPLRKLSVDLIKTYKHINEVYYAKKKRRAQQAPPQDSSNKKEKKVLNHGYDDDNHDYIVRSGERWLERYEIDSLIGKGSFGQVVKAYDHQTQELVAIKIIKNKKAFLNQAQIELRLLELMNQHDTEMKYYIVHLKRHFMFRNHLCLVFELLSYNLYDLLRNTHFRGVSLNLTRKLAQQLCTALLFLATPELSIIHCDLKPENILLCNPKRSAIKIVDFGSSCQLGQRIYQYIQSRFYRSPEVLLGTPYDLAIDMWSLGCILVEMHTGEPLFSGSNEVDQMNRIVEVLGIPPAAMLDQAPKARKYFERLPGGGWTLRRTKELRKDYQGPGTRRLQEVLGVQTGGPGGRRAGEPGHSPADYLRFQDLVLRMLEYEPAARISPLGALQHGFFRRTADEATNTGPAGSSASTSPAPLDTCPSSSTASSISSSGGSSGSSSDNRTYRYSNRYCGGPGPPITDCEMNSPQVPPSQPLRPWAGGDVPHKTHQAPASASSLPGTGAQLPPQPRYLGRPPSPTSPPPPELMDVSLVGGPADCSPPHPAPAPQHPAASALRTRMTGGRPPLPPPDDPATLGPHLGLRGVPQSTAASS
# Method in brief: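 Window was taken from enzymatic IC50s. DYRK1B: radiometric HotSpot assay at ATP Km, 10-point dose–response. GSK3β: radiometric assay at ATP Km, 9-point dose–response.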
SMILES,Effect on CDKL5 kinase activity (WT human CDKL5),Motor neuron survival in response to ER stress (human motor neurons),IC50 (CDKL5 [1]) [nM],IC50 (GSK3β) [nM],Fold higher potency than compound 4 in split-luciferase CDKL5 assay (CDKL5 [2]) [fold],IC50 (GSK3α) [nM],Phosphorylation of β-catenin (S33/37/T41) [3],CDKL5 expression (CDKL5 expression),"Change in melting temperature (ΔTm), CDKL5 (CDKL5 kinase domain) [°C]",Motor neuron survival at low concentrations compared with AT-7519 (human motor neurons),Phosphorylation of EB2 (S222) (S222 EB2 phosphorylation),Fold less active than compound 2 in CDKL5 NanoBRET (CDKL5 [1]; compound 4 vs compound 2),"Selectivity window between GSK3β and DYRK1B, the next most potently inhibited kinase (DYRK1B) [fold]"
"CCN1CCN(Cc2ccc(NC(=O)Nc3ccc(Oc4cc(NC)ncn4)cc3)cc2C(F)(F)F)CC1 [AST-487, reference compound]","robust, dose-dependent inhibition",,,,,,,,,,,,
"O=C(NC1CCNCC1)c1n[nH]cc1NC(=O)c1c(Cl)cccc1Cl [AT-7519, N-(4-piperidinyl)-4-(2,6-dichlorobenzoylamino)-1H-pyrazole-3-carboxamide, reference compound]",,neuroprotective,,,,,,,,,,,
"O=C(Nc1c[nH]nc1C(=O)NC1CCNCC1)c1cc(F)cc(F)c1 [Compound 2, 4-(3,5-difluorobenzamido)-N-(piperidin-4-yl)-1H-pyrazole-3-carboxamide]","robust, dose-dependent inhibition",neuroprotective; also recorded: promote survival of motor neurons,4.6,< 30,~130,< 30,reduced in a dose-dependent manner,not altered,> 6,better promoted motor neuron survival than AT-7519,inhibited in a dose-dependent manner,,
"O=C(NCC1CCOCC1)c1n[nH]cc1NC(=O)c1c(F)cccc1F [Compound 4, 4-(2,6-difluorobenzamido)-N-((tetrahydro-2H-pyran-4-yl)methyl)-1H-pyrazole-3-carboxamide]",No significant difference,neuroprotective; also recorded: promote survival of motor neurons,4400,,,,reduced in a dose-dependent manner,not altered,,better promoted motor neuron survival than AT-7519,only at the highest concentration,~ 1000 ×,23
"CS(=O)(=O)CCNCc1ccc(-c2ccc3ncnc(Nc4ccc(OCc5cccc(F)c5)c(Cl)c4)c3c2)o1 [lapatinib, reference compound]",No significant difference,,,,,,,,,,,,
